Test results taken from ChEMBL document CHEMBL4428023, “1,4-Dihydropyridines Active on the SIRT1/AMPK Pathway Ameliorate Skin Repair and Mitochondrial Function and Exhibit Inhibition of Proliferation in Cancer Cells” (J Med Chem, 2016).
Calls of active or inactive are those of the source. No cut-off for these calls is given here.

Legend:
[1] = Antagonist activity at calcium channel in guinea pig smooth muscle assessed as inhibition of calcium-induced contraction in K+-depolarized aortic strips; conditions: Cavia porcellus
HaCaT [2] = assay: Activation of AMPK/SIRT1 in human HaCaT cells assessed as nitric oxide production up to 50 uM incubated for 1 hr by DAF-2D staining-based fluorescence assay; type: cell-based
In short: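 HaCaT keratinocytes in DMEM with 10% FBS; treated 1 h (dose-response at 5, 25, 50 µM; screen at 1 µM), DMSO solvent control. 5 µM DAF-2D added to the medium; cells washed, trypsinized and analysed by flow cytometry. Read-out is % DAF-positive cells relative to DMSO.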

[3] = molecular target: T1, NAD-dependent protein deacetylase sirtuin-1 (Homo sapiens) (UniProt Q96EB6); assay: Activation of full-length GST-tagged recombinant human SIRT1 assessed as enzyme activity obtained without subtraction of intrinsic fluorescence using p53-based untagged peptide as substrate at 50 uM after 30 mins by SIRTainty assay
T1 sequence (whole entry): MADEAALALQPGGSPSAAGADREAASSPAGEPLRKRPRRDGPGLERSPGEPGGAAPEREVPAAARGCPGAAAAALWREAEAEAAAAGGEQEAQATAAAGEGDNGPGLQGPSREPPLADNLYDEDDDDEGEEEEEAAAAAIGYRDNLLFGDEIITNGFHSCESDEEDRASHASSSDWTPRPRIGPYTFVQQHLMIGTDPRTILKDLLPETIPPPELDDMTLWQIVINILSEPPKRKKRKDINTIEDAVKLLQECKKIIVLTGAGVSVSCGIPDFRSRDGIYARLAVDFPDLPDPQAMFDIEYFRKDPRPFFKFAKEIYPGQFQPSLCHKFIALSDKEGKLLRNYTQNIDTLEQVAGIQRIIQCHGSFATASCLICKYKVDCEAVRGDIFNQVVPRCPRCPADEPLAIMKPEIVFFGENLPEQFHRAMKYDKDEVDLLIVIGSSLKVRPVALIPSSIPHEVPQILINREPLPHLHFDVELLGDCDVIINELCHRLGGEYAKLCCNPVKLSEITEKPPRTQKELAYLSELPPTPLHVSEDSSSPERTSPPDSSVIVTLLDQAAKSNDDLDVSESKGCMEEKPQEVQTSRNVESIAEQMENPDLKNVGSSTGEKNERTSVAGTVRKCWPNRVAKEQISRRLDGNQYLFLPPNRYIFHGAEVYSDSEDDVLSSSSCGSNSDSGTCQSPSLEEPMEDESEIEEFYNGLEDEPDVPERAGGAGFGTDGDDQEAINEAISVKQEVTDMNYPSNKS

[4] = molecular target: T1, NAD-dependent protein deacetylase sirtuin-1 (Homo sapiens); assay: Activation of full-length GST-tagged recombinant human SIRT1 assessed as enzyme activity obtained with subtraction of intrinsic fluorescence using p53-based untagged peptide as substrate at 50 uM after 30 mins by SIRTainty assay
C2C12 [5] = assay: Activation of AMPK/SIRT1 in mouse C2C12 cells assessed as increase in mitochondrial density at 30 uM after 16 hrs by Mitotracker Green staining-based confocal microscopy; type: cell-based
In short: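 Murine C2C12 myoblasts plated on coverslips and grown overnight at 37 °C, 5% CO2. Then switched to serum-free HBSS, pH 7.4, and treated 16 h at 30 µM, alone or with 5 µM compound C or EX-527. Mitotracker Green (200 nM final) added for the last 30 min. Cells fixed in 4% paraformaldehyde, permeabilized and imaged by confocal microscopy, with settings fixed on untreated cells. Plate fluorescence also quantified.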

[6] = molecular target: T1, NAD-dependent protein deacetylase sirtuin-1 (Homo sapiens); assay: Activation of SIRT1 in […] at 1 uM by fluorimetric assay; type: cell-free; conditions: HaCaT, TDE = time-dependent effect
Cavia porcellus [7] = organism: Cavia porcellus; assay: Antagonist activity at calcium channel in guinea pig smooth muscle assessed as inhibition of calcium-induced contraction in K+-depolarized aortic strips at 50 uM
In short: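 Guinea-pig isolated aortic strips depolarized with 80 mM K+; read-out is percent inhibition of calcium-induced contraction.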

HaCaT [8] = assay: Activation of AMPK/SIRT1 in human HaCaT cells assessed as nitric oxide production at 1 uM incubated for 1 hr by DAF-2D staining-based fluorescence assay; type: cell-based
In short: (§1)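 HaCaT keratinocytes grown in DMEM with 10% FBS and antibiotics. Cells treated 1 h (single-point 1 µM; dose-response at 5, 25, 50 µM). 5 µM DAF-2D added to complete medium. Cells then washed in PBS, trypsinized and analysed by flow cytometry for DAF fluorescence (ex 485/em 538 nm). Read-out is % DAF-positive cells relative to DMSO control.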

HaCaT [9] = assay: Activation of AMPK/SIRT1 in human HaCaT cells assessed as nitric oxide production at 10 uM incubated for 1 hr in presence of EX-527 by DAF-2D staining-based fluorescence assay; type: cell-based
In short: (§2)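 HaCaT cells in DMEM with 10% FBS. DHP (10 µM) given for 1 h alone or together with 10 µM AMPK inhibitor compound C or 10 µM SIRT1 inhibitor EX-527. Intracellular NO read by flow cytometry after loading with 5 µM DAF-2D in medium (ex 485/em 538 nm). Expressed as % DAF-positive cells versus DMSO.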

[10] = molecular target: T1, NAD-dependent protein deacetylase sirtuin-1 (Homo sapiens); assay: Activation of SIRT1 in human HaCaT cells assessed as H4K16 deacetylation at 1 uM after 1 hr by Western blotting method; type: cell-based
In short: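 HaCaT cells treated 1 h at 1 µM, DMSO as solvent control. Cells lysed in Laemmli buffer and immunoblotted for acetyl-H4K16 (1:1000), with total histone H4 as loading control. Bands quantified by densitometry. At least three independent experiments.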

HaCaT [11] = assay: Activation of AMPK/SIRT1 in human HaCaT cells assessed as nitric oxide production at 10 uM incubated for 1 hr in presence of compound C by DAF-2D staining-based fluorescence assay; type: cell-based; in short: as §2
Mus musculus [12] = assay: Wound healing activity in CD1 mouse assessed as increased wound closure at 1 uM administered topically on wound everyday for 14 days by biopsy punch assay; type: functional, organism-based
In short: (§3)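 Male CD1 mice, 8 weeks old, anaesthetized i.p. with medetomidine 1 mg/kg plus ketamine 75 mg/kg, then biopsy-punch wounded. Compound (1 µM) in 20 µL saline applied directly to the wound daily for 14 days; solvent-treated group as control. Epithelial gap and % wound closure followed over time.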

C2C12 [13] = assay: Activation of AMPK/SIRT1 in mouse C2C12 cells assessed as increase in mitochondrial density at 30 uM after 16 hrs by Mitotracker Green staining-based confocal microscopy in presence of EX-527; type: cell-based
In short: (§4)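 C2C12 myoblasts plated overnight, then in serum-free HBSS pH 7.4 and treated 16 h at 30 µM, alone or with 5 µM inhibitor (EX-527 or compound C). Mitotracker Green at 200 nM final was added for the last 30 min. Cells were fixed in 4% paraformaldehyde, permeabilized with Triton X-100 and imaged by confocal microscopy with fixed settings. Alternatively, mitochondrial fluorescence was quantified in plates.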

Mus musculus [14] = assay: Wound healing activity in CD1 mouse assessed as decrease in epithelial gap at 1 uM administered topically on wound everyday for 14 days by biopsy punch assay; type: functional, organism-based; in short: as §3
Cavia porcellus [15] = organism: Cavia porcellus; assay: Potency index, ratio of potency for test compound to potency for nifedipine for inhibition of calcium channel in guinea pig ileum longitudinal smooth muscle assessed as inhibition of calcium-induced contraction; type: tissue-based
[16] = molecular target: 3',5'-cyclic-AMP phosphodiesterase 4D (Homo sapiens) (UniProt Q08499); assay: Inhibition of recombinant human PDE4D assessed as phosphate release using cAMP as substrate at 50 uM after 60 mins by malachite green assay
3',5'-cyclic-AMP phosphodiesterase 4D (Homo sapiens), sequence (Q08499 whole entry): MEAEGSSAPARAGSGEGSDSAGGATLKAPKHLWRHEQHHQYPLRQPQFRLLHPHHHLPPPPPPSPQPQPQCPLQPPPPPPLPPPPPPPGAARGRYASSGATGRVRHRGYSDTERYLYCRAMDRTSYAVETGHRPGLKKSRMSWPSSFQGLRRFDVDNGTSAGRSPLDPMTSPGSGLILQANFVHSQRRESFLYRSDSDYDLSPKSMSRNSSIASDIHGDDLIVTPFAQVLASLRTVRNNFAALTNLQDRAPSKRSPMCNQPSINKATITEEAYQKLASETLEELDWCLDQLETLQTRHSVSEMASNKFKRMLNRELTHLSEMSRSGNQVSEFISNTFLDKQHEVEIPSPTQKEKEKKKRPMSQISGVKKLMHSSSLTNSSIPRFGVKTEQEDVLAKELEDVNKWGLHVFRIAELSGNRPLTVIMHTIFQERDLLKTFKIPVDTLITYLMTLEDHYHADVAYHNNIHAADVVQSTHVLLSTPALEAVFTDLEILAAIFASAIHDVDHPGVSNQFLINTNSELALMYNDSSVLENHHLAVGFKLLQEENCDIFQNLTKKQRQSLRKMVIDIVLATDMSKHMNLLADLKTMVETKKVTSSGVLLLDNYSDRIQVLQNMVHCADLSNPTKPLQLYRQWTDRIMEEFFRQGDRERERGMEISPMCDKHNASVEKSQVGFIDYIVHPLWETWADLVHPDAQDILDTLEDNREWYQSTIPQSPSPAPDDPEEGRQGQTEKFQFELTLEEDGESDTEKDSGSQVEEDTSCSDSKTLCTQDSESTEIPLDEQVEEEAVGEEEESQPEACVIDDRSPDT
In short: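 Recombinant human PDE4D (20 mU) in 10 mM Tris-HCl pH 7.4 with cAMP substrate. Compounds at 50 µM in DMSO; rolipram 10 µM as positive control. Incubated 60 min at 37 °C, then phosphate release measured by malachite green absorbance at 620 nm. Mean of three determinations.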

HaCaT [17] = assay: Activation of AMPK/SIRT1 in human HaCaT cells assessed as nitric oxide production incubated for 1 hr by DAF-2D staining-based fluorescence assay; type: cell-based; in short: as §1
C2C12 [18] = assay: Activation of AMPK/SIRT1 in mouse C2C12 cells assessed as increase in mitochondrial density at 30 uM after 16 hrs by Mitotracker Green staining-based confocal microscopy in presence of compound C; type: cell-based; in short: as §4
[19] = molecular target: T1, NAD-dependent protein deacetylase sirtuin-1 (Homo sapiens); conditions: HaCaT, 1 uM
HT-29 = assay: Antiproliferative activity against human HT-29 cells assessed as cell viability after 72 hrs by MTT assay; type: functional, cell-based; conditions: HT-29, 72 h
In short: (§5)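 Cells grown in RPMI with 10% fetal calf serum and penicillin, seeded in sextuplicate at 3 × 10^3 cells/well. After 24 h, cells were exposed 72 h to 5–200 µM. Viability was measured by MTT and expressed as treated/untreated × 100. IC50 was calculated from three independent experiments, reported as mean ± SD.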

NCI-H1299 = assay: Antiproliferative activity against human NCI-H1299 cells assessed as cell viability after 72 hrs by MTT assay; type: functional, cell-based; conditions: NCI-H1299, 72 h; in short: as §5
HEY = assay: Antiproliferative activity against human HEY cells assessed as cell viability after 72 hrs by MTT assay; type: functional, cell-based; in short: as §5
[20] = molecular target: T1, NAD-dependent protein deacetylase sirtuin-1 (Homo sapiens); assay: Activation of SIRT1 in human M14 cells assessed as deacetylation of acetyl-H4K16 after 48 hrs by Western blotting method; type: cell-based
In short: (§6)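 M14 melanoma and H1299 lung cancer cells treated 48 h at 5, 10 and 20 µM. Total protein extracts immunoblotted for acetyl-H4K16, with β-actin as loading control. Detection by HRP secondary antibodies and enhanced chemiluminescence. Bands quantified by densitometry.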

[21] = molecular target: T1, NAD-dependent protein deacetylase sirtuin-1 (Homo sapiens); assay: Activation of SIRT1 in human NCI-H1299 cells assessed as deacetylation of acetyl-H4K16 after 48 hrs by Western blotting method; type: cell-based; in short: as §6
[22] = Antiproliferative activity against human SAN cells assessed as cell viability after 72 hrs by MTT assay; type: functional, cell-based; in short: as §5
A2780 = assay: Antiproliferative activity against human A2780 cells assessed as cell viability after 72 hrs by MTT assay; type: functional, cell-based; conditions: A2780, 72 h; in short: as §5
Caov-3 cell line = assay: Antiproliferative activity against human Caov3 cells assessed as cell viability after 72 hrs by MTT assay; type: functional, cell-based; conditions: Caov-3, 72 h; in short: as §5
A549 = assay: Antiproliferative activity against human A549 cells assessed as cell viability after 72 hrs by MTT assay; type: functional, cell-based; conditions: A549, 72 h; in short: as §5
M14 = assay: Antiproliferative activity against human M14 cells assessed as cell viability after 72 hrs by MTT assay; type: functional, cell-based; conditions: M14, 72 h; in short: as §5
LoVo = assay: Antiproliferative activity against human LoVo cells assessed as cell viability after 72 hrs by MTT assay; type: functional, cell-based; in short: as §5
SK-OV-3 = assay: Antiproliferative activity against human SKOV3 cells assessed as cell viability after 72 hrs by MTT assay; type: functional, cell-based; conditions: SK-OV-3, 72 h; in short: as §5

Row | SMILES | Activity [3] [%] | Activity [4] [%] | Activity (C2C12 [5]) | Activity [6] | Activity (HaCaT [8]) | Activity (HaCaT [9]) | Activity [10] | Activity (HaCaT [11]) | Activity (Mus musculus [12]) | Activity (Mus musculus [14]) | inhibition [16] | Activity (HaCaT [17]) | other results
1 | COC(=O)C1=C(C)NC(C)=C(C(=O)OC)C1c1ccccc1[N+](=O)[O-] [NIFEDIPINE] |  |  |  |  |  |  |  |  |  |  |  |  | IC50 [1]: 9 nM; Activity (HaCaT [2]): inactive
2 | O=C(O)C1=CN(Cc2ccccc2)C=C(C(=O)O)C1c1ccco1 | 41 | 41 | inactive |  |  |  |  |  |  |  |  |  | 
3 | CCOC(=O)C1=CN(Cc2ccccc2)C=C(C(=O)OCC)C1c1ccsc1 | 404 | 126 | Active | Tde | Active | inactive | Active | inactive | Active | Active | inactive | Dose-dependent effect | inhibition (Cavia porcellus [7]): 13%; Activity (C2C12 [13]): inactive; Ratio (Cavia porcellus [15]): 266; Activity (C2C12 [18]): inactive
4 | CC(NC(=O)c1ccccc1/N=C/c1c(O)ccc2ccccc12)c1ccccc1 (stereo not drawn) |  |  |  |  |  |  |  |  |  |  |  |  | inhibition [19]: Active
5 | CCOC(=O)C1=CN(Cc2ccccc2)C=C(C(=O)OCC)C1c1ccc(CN2CCN(C)CC2)cc1 | 152 | 68 |  |  | Active | inactive |  | inactive |  |  |  |  | IC50 (HT-29): 11 µM; IC50 (NCI-H1299): 24 µM; IC50 (HEY): 15 µM; Activity [20]: Dose-dependent effect; Activity [21]: Dose-dependent effect; IC50 [22]: 16 µM; IC50 (A2780): 10 µM; IC50 (Caov-3 cell line): 24 µM; IC50 (A549): 20 µM; IC50 (M14): 8 µM; IC50 (LoVo): 15 µM; IC50 (SK-OV-3): 35 µM
6 | CCOC(=O)C1=CN(Cc2ccccc2)C=C(C(=O)OCC)C1c1ccco1 | 294 | 64 |  | Tde | Active |  | Active |  | Active | Active | inactive | Dose-dependent effect | 
